ChEMBL document CHEMBL4406859, “Antitumor and antiviral activities of 4-substituted 1,2,3-triazolyl-2,3-dibenzyl-L-ascorbic acid derivatives” (Eur J Med Chem, 2019)
pEC50, pIC50: −log10 of the molar value. Calls of active or inactive are those of the source. No cut-off for these calls is given here.

Experiments:
[1] = tested on: A549; experiment: Antiproliferative activity against human A549 cells assessed as reduction in cell viability incubated for 72 hrs by MTT assay; format: functional, cell-based; conditions: A549, 72 h
Method in brief: (§1)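 Cells (ATCC) grown in DMEM with 10 FBS, penicillin/streptomycin, 2 mM glutamine, 37 °C, 5 CO2. 5000 cells/well seeded; after 24 h, freshly prepared dilutions at five concentrations (0.01–100 μM) added for 72 h. MTT read-out; absorbance converted to percentage growth by NIH formulas. Two experiments in quadruplicate; IC50 by linear regression.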

[2] = tested on: CFPAC-1; experiment: Antiproliferative activity against human CFPAC-1 cells assessed as reduction in cell viability incubated for 72 hrs by MTT assay; format: functional, cell-based; conditions: Homo sapiens, CFPAC-1, 72 h; read-out: IC50; method in brief: as §1
[3] = tested on: HCT-116; experiment: Antiproliferative activity against human HCT116cells assessed as reduction in cell viability incubated for 72 hrs by MTT assay; format: functional, cell-based; conditions: HCT-116, 72 h; method in brief: as §1
[4] = tested on: HeLa; experiment: Antiproliferative activity against human HeLa cells assessed as reduction in cell viability incubated for 72 hrs by MTT assay; format: functional, cell-based; method in brief: as §1
[5] = tested on: HepG2; experiment: Antiproliferative activity against human HepG2 cells assessed as reduction in cell viability incubated for 72 hrs by MTT assay; format: functional, cell-based; conditions: HepG2, 72 h; method in brief: as §1
[6] = tested on: MCF7; experiment: Antiproliferative activity against human MCF7 cells assessed as reduction in cell viability incubated for 72 hrs by MTT assay; format: functional, cell-based; conditions: MCF7, 72 h; method in brief: as §1
[7] = tested on: SW-620; experiment: Antiproliferative activity against human SW620 cells assessed as reduction in cell viability incubated for 72 hrs by MTT assay; format: functional, cell-based; conditions: SW-620, 72 h; method in brief: as §1
[8] = tested on: HFF; experiment: Cytotoxicity against human HFF cells assessed as reduction in cell viability incubated for 72 hrs by MTT assay; format: cell-based; method in brief: as §1
[9] = tested on: Influenza A virus; experiment: Antiviral activity against Influenza A virus (A/Ned/378/05(H1N1)) infected in dog MDCK cells assessed as reduction in virus-induced cytopathogenicity incubated for 7 days by microscopic analysis; format: functional, organism-based; conditions: for pEC50: Influenza A virus, A/Ned/378/05(H1N1), MDCK, 168 h
[10] = tested on: Influenza A virus H3N2; experiment: Antiviral activity against Influenza A virus (A/HK/7/87(H3N2)) infected in dog MDCK cells assessed as reduction in virus-induced cytopathogenicity incubated for 7 days by microscopic analysis; format: functional, organism-based; conditions: A/Hong Kong/7/1987(H3N2); for pEC50: 168 h
[11] = tested on: Influenza B virus; experiment: Antiviral activity against Influenza B virus (B/Ned/537/05) infected in dog MDCK cells assessed as reduction in virus-induced cytopathogenicity incubated for 7 days by microscopic analysis; format: functional, organism-based; conditions: for pEC50: 168 h
[12] = tested on: Influenza A virus; experiment: Antiviral activity against Influenza A virus (A/Ned/378/05(H1N1)) infected in dog MDCK cells assessed as reduction in virus-induced cytopathogenicity incubated for 7 days by MTS assay; format: functional, organism-based
[13] = tested on: Influenza A virus H3N2; experiment: Antiviral activity against Influenza A virus (A/HK/7/87(H3N2)) infected in dog MDCK cells assessed as reduction in virus-induced cytopathogenicity incubated for 7 days by MTS assay; format: functional, organism-based; conditions: A/Hong Kong/7/1987(H3N2); for pEC50: 168 h
[14] = tested on: Influenza B virus; experiment: Antiviral activity against Influenza B virus (B/Ned/537/05) infected in dog MDCK cells assessed as reduction in virus-induced cytopathogenicity incubated for 7 days by MTS assay; format: functional, organism-based; conditions: for pEC50: 168 h
[15] = Cytotoxicity against dog MDCK cells assessed as minimum cytotoxic concentration by observing alteration in cell morphology incubated for 3 days by microscopic analysis; format: cell-based, Canis lupus familiaris
[16] = tested on: MDCK; experiment: Cytotoxicity against dog MDCK cells assessed as reduction in cell viability incubated for 3 days by coulter counter method; format: cell-based, Canis lupus familiaris; conditions: mdck, 72 h
[17] = tested on: MCF7; experiment: Induction of apoptosis in human MCF7 cells assessed as early apoptotic cells at 2 times of cytotoxic IC50 incubated for 24 hrs by annexin V staining based inverted phase contrast fluorescence microscopy (reference value: 0 %); format: functional
[18] = tested on: MCF7; experiment: Induction of apoptosis in human MCF7 cells assessed as late apoptotic cells at 2 times of cytotoxic IC50 incubated for 24 hrs by annexin V staining based inverted phase contrast fluorescence microscopy (reference value: […]); format: functional
[19] = tested on: MCF7; experiment: Induction of apoptosis in human MCF7 cells assessed as necrotic cells at 2 times of cytotoxic IC50 incubated for 24 hrs by annexin V staining based inverted phase contrast fluorescence microscopy (reference value: 0 %); format: functional
[20] = tested on: MCF7; experiment: Induction of apoptosis in human MCF7 cells assessed as early apoptotic cells at 2 times of cytotoxic IC50 incubated for 48 hrs by annexin V staining based inverted phase contrast fluorescence microscopy (reference value: 0 %); format: functional
[21] = tested on: MCF7; experiment: Induction of apoptosis in human MCF7 cells assessed as late apoptotic cells at 2 times of cytotoxic IC50 incubated for 48 hrs by annexin V staining based inverted phase contrast fluorescence microscopy (reference value: 10.60 %); format: functional
[22] = tested on: MCF7; experiment: Induction of apoptosis in human MCF7 cells assessed as necrotic cells at 2 times of cytotoxic IC50 incubated for 24 hrs by annexin V staining based inverted phase contrast fluorescence microscopy (reference value: 0.84 %); format: functional
[23] = tested on: MCF7; experiment: Upregulation of HIF1alpha in human MCF7 cells at cytotoxic IC50 incubated for 24 and 48 hrs by Western blot analysis; format: functional, cell-based
[24] = tested on: MCF7; experiment: Downregulation of NOS2 in human MCF7 cells at cytotoxic IC50 incubated for 24 and 48 hrs by Western blot analysis; format: functional, cell-based
[25] = tested on: Cytomegalovirus; experiment: Antiviral activity against Cytomegalovirus AD169 infected in human HELF cells assessed as reduction in virus-induced cytopathogenicity incubated for 7 days by Giemsa staining based microscopic analysis; format: functional, organism-based; conditions: Human betaherpesvirus 5, AD169, HELF, 168 h
Method in brief: (§2)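 Confluent HEL fibroblasts infected with CMV (Davis or AD-169) at 100 PFU/well for 2 h. Residual virus removed, then medium with graded compound concentrations added (duplicate). Incubated 7 days at 37 °C. Cytopathogenicity scored microscopically after ethanol fixation and Giemsa staining. EC50 read from plots of % cytopathogenicity versus concentration.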

[26] = tested on: Cytomegalovirus; experiment: Antiviral activity against Cytomegalovirus Davis infected in human HELF cells assessed as reduction in virus-induced cytopathogenicity incubated for 7 days by Giemsa staining based microscopic analysis; format: functional, organism-based; conditions: Human betaherpesvirus 5, Davis, 168 h; method in brief: as §2
[27] = tested on: Human alphaherpesvirus 3; experiment: Antiviral activity against thymidine kinase deficient Varicella zoster virus infected in human HELF cells assessed as reduction in virus-induced cytopathogenicity incubated for 7 days by Giemsa staining based microscopic analysis; format: functional, organism-based; conditions: Human alphaherpesvirus 3, HELF, 168 h
[28] = tested on: Human alphaherpesvirus 3; experiment: Antiviral activity against thymidine kinase positive Varicella zoster virus infected in human HELF cells assessed as reduction in virus-induced cytopathogenicity incubated for 7 days by Giemsa staining based microscopic analysis; format: functional, organism-based; conditions: Human alphaherpesvirus 3, HELF, 168 h
[29] = Cytotoxicity against human HELF cells assessed as minimum cytotoxic concentration by observing alteration in cell morphology incubated for 3 days by microscopic analysis; format: cell-based; conditions: HELF cells
Method in brief: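 Read-out is the minimum cytotoxic concentration (MCC): the lowest compound concentration giving a microscopically detectable change in cell morphology. Measured on confluent human embryonic lung (HEL) fibroblast cultures exposed to a range of compound concentrations.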

[30] = tested on: Human alphaherpesvirus 1; experiment: Antiviral activity against Herpes simplex virus 1 KOS infected in human HELF cells assessed as reduction in virus-induced cytopathogenicity incubated for 7 days by microscopic analysis; format: functional, organism-based; conditions: strain KOS
[31] = tested on: Human alphaherpesvirus 2; experiment: Antiviral activity against Herpes simplex virus 2 G infected in human HELF cells assessed as reduction in virus-induced cytopathogenicity incubated for 7 days by microscopic analysis; format: functional, organism-based
[32] = tested on: Human alphaherpesvirus 1; experiment: Antiviral activity against Herpes simplex virus 1 TK-KOS-ACV infected in human HELF cells assessed as reduction in virus-induced cytopathogenicity incubated for 7 days by microscopic analysis; format: functional, organism-based
[33] = tested on: Human adenovirus 2; experiment: Antiviral activity against Human adenovirus 2 infected in human HELF cells assessed as reduction in virus-induced cytopathogenicity incubated for 7 days by microscopic analysis; format: functional, organism-based
[34] = tested on: Human coronavirus 229E; experiment: Antiviral activity against Human coronavirus 229E infected in human HELF cells assessed as reduction in virus-induced cytopathogenicity incubated for 7 days by microscopic analysis; format: functional, organism-based
[35] = tested on: Coxsackievirus B4; experiment: Antiviral activity against Human coxsackievirus B4 infected in vero cells assessed as reduction in virus-induced cytopathogenicity incubated for 7 days by microscopic analysis; format: functional, organism-based
[36] = tested on: Reovirus sp.; experiment: Antiviral activity against Reovirus infected in vero cells assessed as reduction in virus-induced cytopathogenicity incubated for 7 days by microscopic analysis; format: functional, organism-based
[37] = tested on: Sindbis virus; experiment: Antiviral activity against Sindbis virus infected in vero cells assessed as reduction in virus-induced cytopathogenicity incubated for 7 days by microscopic analysis; format: functional, organism-based
[38] = Cytotoxicity against human HELF cells assessed as reduction in cell viability incubated for 3 days by coulter counter method; format: cell-based; conditions: 72 h
Method in brief: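 HEL cells seeded at 5 x 10^3/well and allowed to proliferate 24 h, then exposed to graded compound concentrations for 3 days at 37 °C. Cell number counted with a Coulter counter.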

O=C1O[C@H]([C@@H](O)Cn2ccnn2)C(OCc2ccccc2)=C1OCc1ccccc1
pIC50 [1]: < 4.00
pIC50 [2]: < 4.00
pIC50 [3]: < 4.00
pIC50 [4]: < 4.00
pIC50 [5]: < 4.00
pIC50 [6]: < 4.00
pIC50 [7]: < 4.00
pIC50 [8]: 6.21
pEC50 [9]: 4.12
pEC50 [10]: 4.35
pEC50 [11]: < 4.00
pEC50 ([12]; Influenza A virus, A/Ned/378/05(H1N1), MDCK, 168 h): 4.45
pEC50 [13]: 4.27
pEC50 [14]: < 4.00
MCC at 72 h [15]: > 100 µM
CC50 [16]: > 100 µM

NC12CC3CC(CC(C3)C1)C2 [AMANTADINE]
pEC50 [9]: 4.70
pEC50 [10]: 6.70
pEC50 [11]: < 4.00
pEC50 [12]: 4.65
pEC50 [13]: 7.52
pEC50 [14]: < 4.00
MCC at 72 h [15]: > 100 µM
CC50 [16]: > 100 µM

CCCCCCCCCCc1cn(C[C@H](O)[C@H]2OC(=O)C(OCc3ccccc3)=C2OCc2ccccc2)nn1
pIC50 [1]: 5.17
pIC50 [2]: 4.40
pIC50 [3]: 4.54
pIC50 [4]: 4.64
pIC50 [5]: 4.91
pIC50 [6]: 7.10
pIC50 [7]: 4.35
pIC50 [8]: < 4.00
Activity [17]: 0%
Activity [18]: 1.68%
Activity [19]: 11.36%
Activity [20]: 13.4%
Activity [21]: 35.3%
Activity [22]: 8.76%
Activity [23]: Active
Activity [24]: Active
pEC50 [25]: < 5.40
pEC50 [26]: < 5.40
pEC50 [27]: 4.97
pEC50 [28]: 5.11
MCC at 72 h [29]: 20 µM
Activity [9]: inactive
Activity [10]: inactive
Activity [11]: inactive
Activity [12]: inactive
Activity [13]: inactive
Activity [14]: inactive
Activity [30]: inactive
Activity [31]: inactive
Activity [32]: inactive
Activity [33]: inactive
Activity [34]: inactive
Activity [35]: inactive
Activity [36]: inactive
Activity [37]: inactive

Cc1ccc(-c2cn(C/C=C3\OC(=O)C(OCc4ccccc4)=C3OCc3ccccc3)nn2)cc1
pIC50 [1]: < 4.00
pIC50 [2]: < 4.00
pIC50 [3]: < 4.00
pIC50 [4]: 5.13
pIC50 [5]: < 4.00
pIC50 [6]: < 4.00
pIC50 [7]: < 4.00
pIC50 [8]: < 4.00
pEC50 [25]: 5.05
pEC50 [26]: 5.25
pEC50 [27]: 4.56
pEC50 [28]: < 5.40
MCC at 72 h [29]: 20 µM
CC50 [38]: > 100 µM
Activity [9]: inactive
Activity [10]: inactive
Activity [11]: inactive
Activity [12]: inactive
Activity [13]: inactive
Activity [14]: inactive
Activity [30]: inactive
Activity [31]: inactive
Activity [32]: inactive
Activity [33]: inactive
Activity [34]: inactive
Activity [35]: inactive
Activity [36]: inactive
Activity [37]: inactive
